Screening data (PubChem)
This is a sample that favours compounds with a hit; in the whole collection about 2.9% have one here.
b-catenin transl: modulators of beta-catenin nuclear translocation. HeLa beta-catenin nuclear translocation, immunofluorescence imaging. nuclear translocation activity, % at 5 µM. 0.3% of 190,000 active;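 active means nuclear translocation activity above 50% at 5 µM, with a well cell count of 50 or more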;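 further: per-cell ratio of nuclear to cytoplasmic median beta-catenin stain intensity; plate controls were DMSO negative control for no effect and GSK-3 inhibitor IX positive control for full effect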
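assay system = human HeLa cells, endogenous beta-catenin | times = compound treatment 24 h, 37°C, 5% CO2 | detection = Anti-beta-catenin immunofluorescence on PFA-fixed, Triton-permeabilized cells, DAPI nuclei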
Wee1 degr inh: blocks degradation of human Wee1 kinase | HeLa Luc-Wee1K328M stability, luciferase luminescence; 100% = proteasome inhibitor MG132 effect | reporter increase, % at 5 µM | 1.2% of 220,000 active;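 active means activation above the mean of all tested compounds plus 3 SD, set per screening run, cut at about 8.8% in these data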;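 further: cells exposed to compound for 20 h before luminescence read; 0% = DMSO alone and 100% = MG132 at 30 µM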
Target sequence (P30291 whole entry K328M): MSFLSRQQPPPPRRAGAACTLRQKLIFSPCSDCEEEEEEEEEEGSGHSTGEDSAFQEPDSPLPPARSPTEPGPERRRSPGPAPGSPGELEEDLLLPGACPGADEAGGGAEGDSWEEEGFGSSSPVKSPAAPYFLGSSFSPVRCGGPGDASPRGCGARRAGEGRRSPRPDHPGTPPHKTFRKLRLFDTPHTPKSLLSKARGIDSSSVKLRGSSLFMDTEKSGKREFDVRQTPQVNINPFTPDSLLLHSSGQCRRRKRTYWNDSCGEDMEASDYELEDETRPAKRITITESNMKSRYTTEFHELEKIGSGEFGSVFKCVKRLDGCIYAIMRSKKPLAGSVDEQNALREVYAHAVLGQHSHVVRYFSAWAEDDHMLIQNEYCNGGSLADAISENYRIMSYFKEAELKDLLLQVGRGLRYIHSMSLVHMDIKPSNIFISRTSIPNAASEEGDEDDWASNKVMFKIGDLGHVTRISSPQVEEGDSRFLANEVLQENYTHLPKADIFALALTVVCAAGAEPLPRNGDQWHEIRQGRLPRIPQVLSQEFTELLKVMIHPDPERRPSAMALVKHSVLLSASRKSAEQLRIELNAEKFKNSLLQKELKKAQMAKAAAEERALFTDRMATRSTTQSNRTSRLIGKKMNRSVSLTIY
Insulin prom up: MIN6 insulin promoter up-regulation. MIN6 insulin promoter-GFP reporter, high-content imaging; active compounds read high. z-score at 5 µM. 0.3% of 190,000 active. AID 1625;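 active means z-score above 3 at 5 µM with at least 500 cells counted in the well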
Autophagy mod: alters autophagy in cells; MEF GFP-LC3 puncta imaging; test concentration mostly 10 µM; calls only at 10 µM (by protocol); AID 463193; 0.98% of 190,000 active;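 active means percentage of spot-positive cells more than 3 SD above its plate mean, without a fluorescence outlier flag or 80% toxicity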;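 further: spot-positive cell cutoff set from DMSO-treated cells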
MT stabilize HCS: stabilizes microtubules in HeLa cells. HeLa tubulin immunostaining HCS, 24 h; share of cells brighter than vehicle mean+2SD. % tubulin-high responders, % at 10 µM. 0.83% of 200,000 active. AID 2205;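 active means plate Z-score above 3 for both tubulin-high and condensed-nucleus cell shares, with cell loss under 80%, at 10 µM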;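 further: anti alpha tubulin signal scored within the nucleus-defined area of each cell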
The depositor's hits bear a star.

`COc1ccc(Nc2nc3ccc(OC)cc3s2)cc1` gave b-catenin transl 1.1, Wee1 degr inh -1.9, Insulin prom up -0.66, Autophagy mod inactive and MT stabilize HCS 1.4.
For COc1cc(CNc2ccc(C)c(C)c2)cc(OC)c1OC the results were b-catenin transl 107.2*, Wee1 degr inh 0.8, Insulin prom up -0.57, Autophagy mod inactive and MT stabilize HCS 31.3.
For COc1ccccc1OC1OC2COC(c3ccco3)OC2C(O)C1NC(C)=O (stereo not given) the results were b-catenin transl 0.1, Wee1 degr inh 9.1*, Insulin prom up -0.24, Autophagy mod inactive and MT stabilize HCS 3.2.
COc1ccc(OC)c(N)c1 was read as b-catenin transl -3.9, Wee1 degr inh 0.9, Insulin prom up 0.42, Autophagy mod inactive and MT stabilize HCS 5.3.
O=C(NNc1cccc(Cl)c1)c1cccnc1Cl was read as b-catenin transl 2.3, Wee1 degr inh 9.4*, Insulin prom up -0.31, Autophagy mod inactive and MT stabilize HCS 3.3.
Screening N#Cc1cc(S(=O)(=O)c2ccc(Cl)cc2)c(N)[nH]c1=O returned b-catenin transl 1.4, Wee1 degr inh 10.6*, Insulin prom up 0.15, Autophagy mod inactive and MT stabilize HCS 1.3.
Cc1nc(Nc2cccc(O)c2)c2c3c(sc2n1)CCC3 was read as b-catenin transl 0.0, Wee1 degr inh 0.1 and Insulin prom up -0.23.
`O=C(COc1ccc(S(=O)(=O)N2CCOCC2)cc1)Nc1ccc(Cl)c(C(F)(F)F)c1` gave b-catenin transl 1.6, Wee1 degr inh 2.2, Insulin prom up -0.6, Autophagy mod inactive and MT stabilize HCS 32.4*.
`O=C(Nc1ccc(C(=O)N2CCOCC2)cc1)c1cnn2c(C(F)F)cc(-c3ccccc3)nc12` gave b-catenin transl 0.2, Wee1 degr inh -2.1, Autophagy mod inactive and MT stabilize HCS 2.9.
For CCCCn1c(CN2CCN(c3cccc(Cl)c3)CC2)nc2c1c(=O)[nH]c(=O)n2C the results were b-catenin transl 1.3, Wee1 degr inh 7.5, Insulin prom up -0.35, Autophagy mod active and MT stabilize HCS 34.8*.
Screening O=C(O)CC1(CC(=O)Nc2ccc(Cl)cc2C(=O)c2ccccc2)CCCC1 returned b-catenin transl -0.3, Wee1 degr inh -0.9 and Insulin prom up -0.21.
`Cc1cc(C)cc(N=C2SC(CC(=O)Nc3ccccc3)C(=O)N2CCN2CCOCC2)c1` (stereo not given) gave b-catenin transl -2.1, Wee1 degr inh -2.2, Insulin prom up -0.72, Autophagy mod active and MT stabilize HCS 3.4.
`COc1cccc(/C=N/NC(=O)CCc2c(C)n[nH]c2C)c1O` gave b-catenin transl 0.1, Wee1 degr inh -1.3 and Insulin prom up -0.14.
C=CCn1cc(/C=N\NC(=O)c2cc3c(ccc4ccccc43)o2)c2ccccc21 was read as Wee1 degr inh -1.7, Autophagy mod inactive and MT stabilize HCS 7.2.
For CC1CC(C)(C)NC(=S)N1CCC(=O)N1CCc2ccccc21 (stereo not given) the results were b-catenin transl -2.7, Wee1 degr inh 1.2, Insulin prom up -0.23, Autophagy mod inactive and MT stabilize HCS 3.7.
Cc1ccc(C(=O)N/N=C\c2ccccc2[N+](=O)[O-])cn1 was read as b-catenin transl -5.4, Wee1 degr inh 10.6*, Autophagy mod inactive and MT stabilize HCS 2.2.
`Cc1ccccc1N(CC(=O)N/N=C/c1cc(Br)c(C)o1)S(C)(=O)=O` gave b-catenin transl 0.8, Wee1 degr inh -0.7, Autophagy mod inactive and MT stabilize HCS 3.6.
Cc1ccc(C)c(NC(=S)NCCN(C2CCCCC2)C2CCCC2)c1 was read as Wee1 degr inh -2.5, Insulin prom up 0.24, Autophagy mod inactive and MT stabilize HCS 1.8.
Screening COc1ccc(CNC(=O)CSc2ccc(Br)cc2)cc1OC returned b-catenin transl -1.5, Wee1 degr inh -1.6, Insulin prom up 1.41, Autophagy mod inactive and MT stabilize HCS 2.0.
For COC(=O)c1cc(C(=O)N2CCN(c3cccc(Cl)c3)CC2)cc([N+](=O)[O-])c1 the results were b-catenin transl 99.5*, Wee1 degr inh 0.1, Insulin prom up 0.74, Autophagy mod inactive and MT stabilize HCS 12.5.
Cc1ccc(N2CC(C(=O)Nc3nccs3)CC2=O)cc1Cl (stereo not given) was read as b-catenin transl -13.9, Wee1 degr inh -1.5, Autophagy mod active and MT stabilize HCS 1.3.
O=C1N/C(=C/c2ccc(N3CCOCC3)o2)C(=O)N1c1ccccc1 was read as b-catenin transl -0.5, Wee1 degr inh 3.7, Insulin prom up 0.51, Autophagy mod inactive and MT stabilize HCS 2.1.
`CCOC(=O)C1(Cc2ccccc2)CCN(Cc2cc(OC)c3c(c2)OCO3)CC1` gave b-catenin transl 0.2, Wee1 degr inh 1.5, Insulin prom up -0.3, Autophagy mod inactive and MT stabilize HCS 2.6.
For O=C1NCC2=C1C(c1ccc(Br)cc1)Nc1ccccc1N2 (stereo not given) the results were Wee1 degr inh 9.6*, Autophagy mod inactive and MT stabilize HCS 3.7.
`Cc1ccc(NC(=O)CN2C(=O)C3C4C=CC(C4)C3C2=O)cc1` (stereo not given) gave b-catenin transl -0.2, Wee1 degr inh -2.6, Insulin prom up 0.61, Autophagy mod active and MT stabilize HCS 1.8.
`COC(=O)CSc1nnc(CNS(=O)(=O)c2ccc(C)cc2)n1C` gave b-catenin transl -3.2, Wee1 degr inh -2.4, Insulin prom up 1.49, Autophagy mod inactive and MT stabilize HCS 1.0.
COC(=O)c1ccc(C(=O)N(CCN(C)C)c2nc3c(Cl)cccc3s2)cc1 was read as b-catenin transl 0.2, Wee1 degr inh 3.0, Insulin prom up -0.48, Autophagy mod inactive and MT stabilize HCS 2.5.
Cc1ccc(C(=O)N/C(=C/c2ccco2)C(=O)NCCc2c[nH]c3ccccc23)cc1 was read as b-catenin transl -2.2, Wee1 degr inh -1.7, Insulin prom up 0.91, Autophagy mod inactive and MT stabilize HCS 2.8.
Screening Cc1ccc(C(=O)Nc2nc(C)c(C(=O)Nc3ccc4c(c3)CCC4)s2)cc1 returned b-catenin transl 183.0*, Wee1 degr inh 9.8*, Insulin prom up 1.59, Autophagy mod inactive and MT stabilize HCS 2.8.
Cc1ccccc1-n1c(SCC(=O)N/N=C/c2sccc2C)nc2ccccc2c1=O was read as b-catenin transl 0.5, Wee1 degr inh 0.0, Insulin prom up -0.33, Autophagy mod inactive and MT stabilize HCS 14.2*.
Screening Cc1ccc(Nc2nnc(SCC(=O)NCCN3C(=O)CSC3=O)s2)cc1C returned b-catenin transl -1.3, Wee1 degr inh -1.7, Insulin prom up 0.79, Autophagy mod inactive and MT stabilize HCS 10.4.
`N#CCCNc1c(Cl)cc(Cl)cc1C(=O)O` gave b-catenin transl 1.1, Wee1 degr inh 4.2, Insulin prom up -0.07, Autophagy mod inactive and MT stabilize HCS 3.0.
Cc1nc(-c2ccccc2)[nH]c(=O)c1Oc1ccc(Cl)cc1Cl was read as b-catenin transl -4.1 and Wee1 degr inh -3.6.
